From PubChem
TAAR1 agonist: human TAAR1 agonists, primary screen, Fluo-8 calcium fluorescence, CHO RD-HGA16 cells; vehicle wells 0%, saturating PEA agonist 100%; activation, % at 3 µM; 0.99% of 360,000 active;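 active = activation above the mean activation of all test compounds in the run plus 3 SD, cut at about 38% in these data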
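Test system: RD-HGA16 (CHO) cells co-expressing Gα16 and hTAAR1; dosing: one-point dosing at 3 µM (nominal); timing: 17-24 h seeding, 75 min 37 °C dye, 30 min RT; signal: kinetic Fluo-8 calcium fluorescence; read-out basis: % activation relative to PEA EC100 response; controls: DMSO and PEA EC100; replicates: n 1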
OX1R antag-1: OX1R (HCRTR1) antagonists, primary screen, fluorescence, CHO/OX1R cells, Fluo-8 calcium, orexin A. Orexin/Hypocretin receptor type 1 (Homo sapiens), O43613. Fluo-8 calcium fluorescence. inhibition, % at 5 µM. 0.43% of 330,000 active. AID 434989, 2010;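 active = inhibition above its plate's threshold, mean inhibition of all tested compounds on the plate plus 3 SD, cut at about 37% in these data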;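 note: 0% = orexin A challenge wells and 100% = SB-334867-A antagonist wells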
Target sequence (O43613 whole entry, looked up): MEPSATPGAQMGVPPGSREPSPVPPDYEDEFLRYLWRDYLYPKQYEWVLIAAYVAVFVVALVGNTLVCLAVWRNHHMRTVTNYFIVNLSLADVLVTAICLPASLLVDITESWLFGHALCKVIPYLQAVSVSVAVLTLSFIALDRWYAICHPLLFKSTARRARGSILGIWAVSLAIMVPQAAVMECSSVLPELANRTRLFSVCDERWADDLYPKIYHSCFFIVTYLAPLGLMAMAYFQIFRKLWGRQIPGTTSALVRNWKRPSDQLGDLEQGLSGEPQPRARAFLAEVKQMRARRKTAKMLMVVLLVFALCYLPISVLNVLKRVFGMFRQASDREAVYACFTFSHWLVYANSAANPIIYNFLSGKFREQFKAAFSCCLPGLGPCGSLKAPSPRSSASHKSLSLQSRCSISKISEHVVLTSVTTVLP
GPR7 antagonist: GPR7 receptor antagonists, primary screen, cell-based, fluorescence, single concentration. 1.1% of 290,000 active. Neuropeptides B/W receptor type 1 (Homo sapiens), P48145. GPR7-expressing cells, fluorescence antagonist assay. inhibition, % at 4.4 µM. AID 1861, 2009; in the data active = inhibition above about 16%, passing the limit was not always enough;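 note: cells stimulated with the agonist NPW; 0% = agonist with vehicle and 100% = vehicle without agonist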
Target sequence (P48145 whole entry, looked up): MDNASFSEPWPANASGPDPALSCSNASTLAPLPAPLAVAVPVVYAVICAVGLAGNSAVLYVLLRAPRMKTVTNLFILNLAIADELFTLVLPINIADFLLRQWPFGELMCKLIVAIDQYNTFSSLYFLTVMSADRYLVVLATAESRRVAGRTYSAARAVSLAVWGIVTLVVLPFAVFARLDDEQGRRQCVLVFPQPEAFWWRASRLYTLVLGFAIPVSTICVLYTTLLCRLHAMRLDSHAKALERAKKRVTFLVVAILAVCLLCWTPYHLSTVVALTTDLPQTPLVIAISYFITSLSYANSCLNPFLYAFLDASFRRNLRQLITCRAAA
OX1R antag-2: antagonists of human orexin 1 receptor (OX1R) | Orexin/Hypocretin receptor type 1 (Homo sapiens), O43613 | inhibition, % at 6.6 µM | OX1R-expressing cells, FRET antagonist read-out | 1.8% of 330,000 active; in the data active = inhibition mostly above about 38%, no sharp cut-off; inactive = mostly below about 40%;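 note: 0% = agonist challenge alone and 100% = reference antagonist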
CHO parental Ca: ATP-evoked calcium signal inhibitors, parental CHO, primary screen, counter-screen for OX1R antagonist project, cell-based, fluorescence, Fluo-8 calcium dye | AID 463079, 2010 | inhibition, % at 5.6 µM | 0.63% of 330,000 active | parental CHO-K1, ATP-induced calcium, Fluo-8 fluorescence;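 active = inhibition above that plate's mean sample inhibition plus 3 SD, cut at about 26% in these data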;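 note: 0% = ATP-challenged DMSO wells and 100% = DMSO wells without ATP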
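Material: Parental CHO cells | Reagent: ATP | Compound dosing: Single nominal dose of 5.6 µM per compound | Detection: Intracellular calcium via Fluo-8 no-wash fluorescent dye | Read-out: % inhibition of ATP-induced calcium mobilization | Benchmarks: Low control ATP plus DMSO, high control DMSO only | Replicates: Singlicate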
TAAR1 antagonist: human TAAR1 antagonists, primary screen, Fluo-8 calcium fluorescence, CHO RD-HGA16 cells | inhibition, % at 3 µM | antagonist | AID 624466, 2012 | Trace amine-associated receptor 1 (Homo sapiens), Q96RJ0 | 1.5% of 360,000 active;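 active = inhibition above a per-plate cutoff, the mean inhibition of test compounds on that plate plus 3 SD, cut at about 49% in these data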;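 note: 0% = DMSO plus EC80 beta-PEA response and 100% = DMSO alone without agonist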
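Test system: hTAAR1-expressing CHO RD-HGA16 cells, Gα16-coupled; Probe or stimulus: EC80 β-phenethylamine stimulus; Compound dosing: single nominal final test compound concentration of 3 µM; Timing: 140 s kinetic read after compound, 140 s after agonist; Signal: Fluo-8 calcium-sensitive fluorescence; Measure: % inhibition of agonist calcium response; Controls: DMSO and EC80 PEA controls.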
GPR7 antag conf: GPR7 receptor antagonists, confirmation, cell-based, fluorescence, single concentration; 52% of 2,400 active; shares compounds with GPR7 antagonist; inhibition, % at 4.4 µM; GPR7-expressing cells, calcium fluorescence antagonist mode; AID 1952, 2009; in the data active = inhibition above about 24%;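 note: stimulated with the GPR7 agonist NPW; 0% = agonist plus vehicle and 100% = vehicle alone without agonist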
MCHR1 antag: MCHR1 antagonists in cells, counter-screen for GPR7 antagonist project, cell-based, fluorescence, human; MCHR1-expressing cells, fluorescence antagonist assay; inhibition, % at 4.4 µM; 62% of 2,400 active; shares compounds with GPR7 antagonist; AID 2148, 2009; in the data active = inhibition above about 22%;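 note: 0% = vehicle with agonist and 100% = vehicle without agonist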
An asterisk follows results filed as active. Most compounds without a hit are left out; they make up all but 4.6% or so of the library.

Screening Cc1cc2cc(CNC(=O)C3CCCC3)ccc2n1C returned TAAR1 agonist 1.1, OX1R antag-1 -29.3, OX1R antag-2 14.7, CHO parental Ca -17.2 and TAAR1 antagonist -28.1.
Screening CC(=O)N1Cc2cc(C(=O)NCC(F)(F)F)nc(-c3cccc(-c4cc5ccccc5o4)c3)c2[C@@H]1CCO returned TAAR1 agonist 2.2 and TAAR1 antagonist -20.8.
`Fc1ccc(C(c2nnnn2Cc2ccccc2)N2CCSCC2)cc1` (configuration not stated) gave TAAR1 agonist 5.9, OX1R antag-1 -26.6, GPR7 antagonist -3.7, OX1R antag-2 9.8, CHO parental Ca -8.8 and TAAR1 antagonist 8.8.
Cn1cc(CN2CCCC(C(=O)Nc3ccc(-c4cccc(F)c4)cc3)C2)cn1 (configuration not stated) was read as TAAR1 agonist 17.4, OX1R antag-1 -3.0, GPR7 antagonist 39.1*, OX1R antag-2 3.3, CHO parental Ca -16.6, TAAR1 antagonist 9.6, GPR7 antag conf 42.0* and MCHR1 antag 64.5*.
Screening Cc1c(Cc2c(Cl)cccc2Cl)c(=O)ccn1C(C)c1ccccc1 (configuration not stated) returned TAAR1 agonist 23.5, GPR7 antagonist 35.2*, TAAR1 antagonist 12.4, GPR7 antag conf 27.4* and MCHR1 antag 25.3*.
`CCOC(=O)Cn1c(=NC(=O)c2cc(-c3cccs3)nc3ccccc23)sc2cc(S(N)(=O)=O)ccc21` gave TAAR1 agonist 10.6, OX1R antag-1 13.8, GPR7 antagonist 2.8, OX1R antag-2 25.6, CHO parental Ca -4.8 and TAAR1 antagonist 24.1.
Screening COc1ccc(-c2cn3cccnc3n2)cc1NS(=O)(=O)c1ccccc1 returned TAAR1 agonist 6.9, OX1R antag-1 2.9, GPR7 antagonist -19.5, OX1R antag-2 13.7, CHO parental Ca -10.4 and TAAR1 antagonist -1.0.
`CN(C(=O)c1cc([N+](=O)[O-])ccc1N1CCCC1)C1CCCCC1` gave TAAR1 agonist -1.6, OX1R antag-1 -25.9, GPR7 antagonist 33.5*, OX1R antag-2 31.4, CHO parental Ca -20.4, TAAR1 antagonist 2.0, GPR7 antag conf 29.3* and MCHR1 antag 24.0*.
Screening COc1ccc(Oc2ccc(/C=C/C(=O)c3ccc(O)cc3)cc2[N+](=O)[O-])cc1 returned TAAR1 agonist 1.5, OX1R antag-1 4.7, GPR7 antagonist 26.5*, OX1R antag-2 43.3, CHO parental Ca 5.5, TAAR1 antagonist 30.1, GPR7 antag conf 77.3* and MCHR1 antag 86.5*.
For Cc1cc(Cl)c(S(=O)(=O)N2CCCCCC2)cc1OCC(=O)NC1CCCCC1 the results were TAAR1 agonist 9.7, OX1R antag-1 14.2, GPR7 antagonist 31.5*, OX1R antag-2 13.2, CHO parental Ca 78.2*, TAAR1 antagonist 4.6, GPR7 antag conf 61.3* and MCHR1 antag 58.2*.
For CCOc1ccc(C(=O)Nc2ccc(N3CCN(C)CC3)cc2)cc1 the results were TAAR1 agonist 13.1, OX1R antag-1 -7.2, GPR7 antagonist -7.0, OX1R antag-2 0.9, CHO parental Ca -3.1 and TAAR1 antagonist -4.8.
`Cc1ccc(-c2csc(NC(=O)c3ccc(Br)cc3)c2C(=O)O)cc1` gave TAAR1 agonist -1.2, OX1R antag-1 -18.5, GPR7 antagonist 40.0*, OX1R antag-2 10.4, CHO parental Ca 1.9, TAAR1 antagonist 23.6, GPR7 antag conf 62.3* and MCHR1 antag 45.8*.
For CC(=O)c1c2c3c(cccc3n(C)c1=O)C(=O)c1ccccc1-2 the results were OX1R antag-1 -25.8, GPR7 antagonist -6.6, OX1R antag-2 24.9 and CHO parental Ca -7.8.
For CS(=O)(=O)N(CC(=O)Nc1ccc(F)c(F)c1)c1cccc([N+](=O)[O-])c1 the results were TAAR1 agonist 3.8, OX1R antag-1 -16.9, GPR7 antagonist 32.2*, OX1R antag-2 13.9, CHO parental Ca -8.0, TAAR1 antagonist 7.0, GPR7 antag conf 22.1 and MCHR1 antag 16.7.
For Cc1nc2ccc(S(=O)(=O)Nc3ccccc3C)cc2s1 the results were OX1R antag-1 -11.7, GPR7 antagonist 25.2*, OX1R antag-2 15.8, CHO parental Ca -16.9, GPR7 antag conf 9.0 and MCHR1 antag 35.0*.
CC(=O)c1c(C)[nH]c(C(=O)Nc2cccc(C(F)(F)F)c2)c1C was read as TAAR1 agonist 9.0, OX1R antag-1 44.8*, GPR7 antagonist 33.1*, OX1R antag-2 70.3*, CHO parental Ca 37.4*, TAAR1 antagonist 9.2, GPR7 antag conf 4.4 and MCHR1 antag 59.0*.
`NC(=O)c1ccsc1NC(=O)COC(=O)Cc1ccccc1Cl` gave TAAR1 agonist 17.8, OX1R antag-1 30.7, OX1R antag-2 14.9, CHO parental Ca 3.3 and TAAR1 antagonist 21.5.
Cc1cc(SCC(=O)c2ccc(O)c(O)c2)nc2ccccc12 was read as TAAR1 agonist 4.5, OX1R antag-1 3.2, GPR7 antagonist 0.1, OX1R antag-2 55.2, CHO parental Ca 0.8 and TAAR1 antagonist -26.8.
Screening CCN(CC(=O)Nc1cc(Cl)ccc1C)c1ncnc2sc(C)c(C)c12 returned TAAR1 agonist 1.7, OX1R antag-1 -21.6, GPR7 antagonist 22.8*, OX1R antag-2 25.4, CHO parental Ca -15.8, TAAR1 antagonist 10.9, GPR7 antag conf 10.7 and MCHR1 antag 44.5*.
For Clc1ccc(C(c2nnnn2CCc2ccccc2)N2CCSCC2)cc1 (configuration not stated) the results were TAAR1 agonist 6.9, OX1R antag-1 0.9, GPR7 antagonist 27.9*, OX1R antag-2 39.5, CHO parental Ca -7.0, TAAR1 antagonist 1.0, GPR7 antag conf 31.2* and MCHR1 antag 40.9*.
Screening N#Cc1ccc(/C=C/C(=O)c2cccnc2)cc1 returned TAAR1 agonist 5.5, OX1R antag-1 -11.0, GPR7 antagonist -0.3, OX1R antag-2 12.9, CHO parental Ca -0.9 and TAAR1 antagonist -8.7.
`COc1ccc(CN(C)CC(O)COc2ccc(-c3ccccc3)cc2)cc1OC` (configuration not stated) gave TAAR1 agonist 16.9, OX1R antag-1 -6.9, GPR7 antagonist 5.5, OX1R antag-2 4.6, CHO parental Ca -10.2 and TAAR1 antagonist -14.3.
